Legend:
Assay type in all cases: functional
Staphylococcus aureus [1] = experiment: Antibacterial activity against methicillin-resistant Staphylococcus aureus SR3637 infected in JCL/ICR mouse systemic infection model assessed as mortality administered as iv measured over 7 days; settings: 168 h
How it was run: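 Lethal systemic infection model in mice; test agents were given intravenously.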

Staphylococcus aureus [2] = experiment: Antibacterial activity against methicillin-resistant Staphylococcus aureus SR3637 assessed as growth inhibition by broth microdilution method
Haemophilus influenzae [3] = experiment: Potency index, ratio of linezolid MIC to compound MIC for Haemophilus influenzae SR27914 clinical isolate
Streptococcus pneumoniae [4] = experiment: Potency index, ratio of linezolid MIC to compound MIC for Streptococcus pneumoniae SR26207 clinical isolate
Moraxella catarrhalis [5] = experiment: Potency index, ratio of linezolid MIC to compound MIC for Moraxella catarrhalis SR26840 clinical isolate
Enterococcus faecium [6] = experiment: Potency index, ratio of linezolid MIC to compound MIC for Enterococcus faecium SR7940 clinical isolate
Enterococcus faecalis [7] = experiment: Potency index, ratio of linezolid MIC to compound MIC for Enterococcus faecalis SR1004 clinical isolate
Staphylococcus aureus [8] = experiment: Potency index, ratio of linezolid MIC to compound MIC for Staphylococcus aureus Smith
Staphylococcus aureus [9] = experiment: Potency index, ratio of linezolid MIC to compound MIC for Staphylococcus aureus SR20549 clinical isolate
Haemophilus influenzae [10] = experiment: Antibacterial activity against Haemophilus influenzae SR27914 clinical isolate assessed as growth inhibition by broth microdilution method
Streptococcus pneumoniae [11] = experiment: Antibacterial activity against Streptococcus pneumoniae SR26207 clinical isolate assessed as growth inhibition by broth microdilution method
Staphylococcus aureus [12] = experiment: Antibacterial activity against linezolid-resistant Staphylococcus aureus NRS271 assessed as growth inhibition by broth microdilution method
Enterococcus faecalis [13] = experiment: Antibacterial activity against Enterococcus faecalis SR1004 clinical isolate assessed as growth inhibition by broth microdilution method
Staphylococcus aureus [14] = experiment: Antibacterial activity against Staphylococcus aureus SR20549 clinical isolate assessed as growth inhibition by broth microdilution method
Staphylococcus aureus [15] = experiment: Antibacterial activity against Staphylococcus aureus Smith assessed as growth inhibition by broth microdilution method
Moraxella catarrhalis [16] = experiment: Antibacterial activity against Moraxella catarrhalis SR26840 clinical isolate assessed as growth inhibition by broth microdilution method
Enterococcus faecium [17] = experiment: Antibacterial activity against Enterococcus faecium SR7940 clinical isolate assessed as growth inhibition by broth microdilution method

| SMILES | ED50 (Staphylococcus aureus [1]) | MIC (Staphylococcus aureus [2]) | Ratio (Haemophilus influenzae [3]) | Ratio (Streptococcus pneumoniae [4]) | Ratio (Moraxella catarrhalis [5]) | Ratio (Enterococcus faecium [6]) | Ratio (Enterococcus faecalis [7]) | Ratio (Staphylococcus aureus [8]) | Ratio (Staphylococcus aureus [9]) | MIC (Haemophilus influenzae [10]) | MIC (Streptococcus pneumoniae [11]) | MIC (Staphylococcus aureus [12]) | MIC (Enterococcus faecalis [13]) | MIC (Staphylococcus aureus [14]) | MIC (Staphylococcus aureus [15]) | MIC (Moraxella catarrhalis [16]) | MIC (Enterococcus faecium [17]) |
| --- | --- | --- | --- | --- | --- | --- | --- | --- | --- | --- | --- | --- | --- | --- | --- | --- | --- |
| O=CN1CCN(c2c(F)cc(N3C[C@H](Cn4ccnn4)OC3=O)cc2F)CCN1 | 2.5 mg/kg | 0.25 µg/mL | 4 | 4 | 4 | 4 | 4 | 4 | 4 | 8 µg/mL | ≤ 0.063 µg/mL | 16 µg/mL | 1 µg/mL | 0.25 µg/mL | 1 µg/mL | 8 µg/mL | 1 µg/mL |
| CONC(=O)N1CCN(c2c(F)cc(N3C[C@H](CNC(=S)OC)OC3=O)cc2F)CCN1 | 3.05 mg/kg | 0.5 µg/mL | – | – | – | – | – | – | – | 16 µg/mL | 0.25 µg/mL | 4 µg/mL | 0.5 µg/mL | 0.5 µg/mL | 0.5 µg/mL | 2 µg/mL | 0.25 µg/mL |
| CC(=O)NC[C@H]1CN(c2ccc(-c3ccc(N4CCNOCC4)nc3)c(F)c2)C(=O)O1 | – | – | 2 | 2 | 2 | 2 | 2 | 2 | 2 | 16 µg/mL | 0.125 µg/mL | 8 µg/mL | 1 µg/mL | 1 µg/mL | 2 µg/mL | 16 µg/mL | 1 µg/mL |
| O=C1O[C@@H](Cn2ccnn2)CN1c1ccc(-c2ccc(N3CCNOCC3)nc2)c(F)c1 | – | – | 2 | 2 | 2 | 2 | 2 | 2 | 2 | 32 µg/mL | 0.25 µg/mL | 8 µg/mL | 2 µg/mL | 1 µg/mL | 2 µg/mL | 8 µg/mL | 1 µg/mL |
| CNC(=O)N1CCN(c2c(F)cc(N3C[C@H](CNC(=S)OC)OC3=O)cc2F)CCN1 | 3.17 mg/kg | 0.25 µg/mL | – | – | – | – | – | – | – | 8 µg/mL | ≤ 0.063 µg/mL | 2 µg/mL | 0.25 µg/mL | 0.25 µg/mL | 0.25 µg/mL | 1 µg/mL | 0.25 µg/mL |
| CC(=S)NC[C@H]1CN(c2ccc(N3CCNN(C(N)=O)CC3)c(F)c2)C(=O)O1 | – | – | 4 | 4 | 4 | 4 | 4 | 4 | 4 | 4 µg/mL | 0.063 µg/mL | 8 µg/mL | 0.5 µg/mL | 0.25 µg/mL | 0.25 µg/mL | 4 µg/mL | 0.5 µg/mL |
| CC(=S)NC[C@H]1CN(c2cc(F)c(N3CCNN(C(N)=O)CC3)c(F)c2)C(=O)O1 | – | – | 4 | 4 | 4 | 4 | 4 | 4 | 4 | 4 µg/mL | 0.063 µg/mL | 4 µg/mL | 0.25 µg/mL | 0.125 µg/mL | 0.25 µg/mL | 1 µg/mL | 0.25 µg/mL |
| COC(=S)NC[C@H]1CN(c2ccc(N3CCNN(C(N)=O)CC3)c(F)c2)C(=O)O1 | – | – | 4 | 4 | 4 | 4 | 4 | 4 | 4 | 4 µg/mL | ≤ 0.063 µg/mL | 4 µg/mL | 0.25 µg/mL | 0.25 µg/mL | 0.25 µg/mL | 2 µg/mL | 0.125 µg/mL |
| COC(=S)NC[C@H]1CN(c2cc(F)c(N3CCNN(C(N)=O)CC3)c(F)c2)C(=O)O1 | 1.23 mg/kg | 0.25 µg/mL | 4 | 4 | 4 | 4 | 4 | 4 | 4 | 16 µg/mL | ≤ 0.063 µg/mL | 2 µg/mL | 0.5 µg/mL | 0.25 µg/mL | 0.25 µg/mL | 0.5 µg/mL | 0.125 µg/mL |
| COC(=S)NC[C@H]1CN(c2cc(F)c(N3CCON(C(N)=O)CC3)c(F)c2)C(=O)O1 | – | – | 4 | 4 | 4 | 4 | 4 | 4 | 4 | 8 µg/mL | ≤ 0.063 µg/mL | 2 µg/mL | 0.25 µg/mL | 0.25 µg/mL | 0.25 µg/mL | 1 µg/mL | 0.125 µg/mL |
| COC(=S)NC[C@H]1CN(c2ccc(N3CCn4c(=O)c5cccnc5n4CC3)c(F)c2)C(=O)O1 | 3.17 mg/kg | 0.25 µg/mL | – | – | – | – | – | – | – | 16 µg/mL | 0.125 µg/mL | 2 µg/mL | 0.5 µg/mL | 0.25 µg/mL | 0.25 µg/mL | 2 µg/mL | 0.25 µg/mL |
| COC(=S)NC[C@H]1CN(c2cc(F)c(N3CCn4c(=O)c5cccnc5n4CC3)c(F)c2)C(=O)O1 | 9.83 mg/kg | 0.25 µg/mL | – | – | – | – | – | – | – | > 64 µg/mL | 0.125 µg/mL | 2 µg/mL | 0.5 µg/mL | 0.25 µg/mL | 0.25 µg/mL | 1 µg/mL | 0.25 µg/mL |
| O=CN1CCN(c2c(F)cc(N3C[C@H](CNc4ccon4)OC3=O)cc2F)CCN1 | – | – | 4 | 4 | 4 | 4 | 4 | 4 | 4 | 16 µg/mL | 0.25 µg/mL | 16 µg/mL | 1 µg/mL | 0.5 µg/mL | 1 µg/mL | 8 µg/mL | 1 µg/mL |
| CC(=O)NC[C@H]1CN(c2cc(F)c(N3CCON(C(C)=O)CC3)c(F)c2)C(=O)O1 | – | – | – | – | – | – | – | – | – | 32 µg/mL | 1 µg/mL | 32 µg/mL | 2 µg/mL | 2 µg/mL | 4 µg/mL | 4 µg/mL | 4 µg/mL |
| COC(=S)NC[C@H]1CN(c2ccc(N3CCNN(C(C)=O)CC3)c(F)c2)C(=O)O1 | 2.85 mg/kg | 0.5 µg/mL | – | – | – | – | – | – | – | 16 µg/mL | 0.063 µg/mL | 8 µg/mL | 0.5 µg/mL | 0.5 µg/mL | 1 µg/mL | 4 µg/mL | 0.5 µg/mL |

Reference: ChEMBL document CHEMBL2434863, “Synthesis and in vitro/in vivo antibacterial activity of oxazolidinones having thiocarbamate at C-5 on the A-ring and an amide- or urea-substituted [1,2,5]triazepane or [1,2,5]oxadiazepane as the C-ring” (Eur J Med Chem, 2013)
